From ChEMBL document CHEMBL4411330, “Effects of Systematic Shortening of Noncovalent C8 Side Chain on the Cytotoxicity and NF-κB Inhibitory Capacity of Pyrrolobenzodiazepines (PBDs)” (J Med Chem, 2019)
The source made the active and inactive calls. The rule behind the calls is not given here.

Tests used:
[1] = Cytotoxicity against human primary CLL cells assessed as cell death after 48 hrs by annexin V/propidium iodide-staining based flow cytometry; assay type: functional; conditions: read-out: LC50 (the source's name)
Method in brief: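 Primary patient CLL cells were isolated by Histopaque density gradient, phenotyped by flow cytometry and used within 24 h. Culture was RPMI with 10% FBS, 1% glutamate and 1% pen/strep, plus IL-4 5 ng/ml added with compound, at 37 °C, 5% CO2. Cells at 1,000,000 cells/ml were treated from 1 nM upward for 48 h, in triplicate. Annexin V-FITC/PI was read by flow cytometry, and LC50 came from sigmoidal dose-response fits.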

[2] = tested on: JJN-3; experiment: Cytotoxicity against human JJN-3 cells assessed as cell death after 48 hrs by annexin V/propidium iodide-staining based flow cytometry; assay type: functional; conditions: JJN-3, 48 h, read-out: LC50 (the source's name)
Method in brief: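 JJN-3 cells were grown in DMEM with 20% FBS, 1% pen/strep and 1% pyruvate at 37 °C, 5% CO2. They were seeded at 1,000,000 cells/ml and exposed to compound from 1 nM upward for 48 h, in triplicate. Cell death was measured by Annexin V-FITC/propidium iodide flow cytometry, and LC50 was derived from sigmoidal dose-response curves.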

[3] = Cytotoxicity against human B cells assessed as cell death after 48 hrs by annexin V/propidium iodide-staining based flow cytometry; conditions: read-out: LC50
Method in brief: (§1)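 Normal peripheral blood B or T cells from three donors were isolated by Histopaque density gradient and phenotyped for CD19/CD3/CD38/CD49d. They were used within 24 h in RPMI with 10% FBS, 1% glutamate and 1% pen/strep at 37 °C, 5% CO2. Cells at 1,000,000 cells/ml were exposed from 1 nM upward for 48 h, in triplicate. FITC-Annexin V/PI staining was read by flow cytometry, and LC50 was taken from the dose-response curves.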

[4] = Cytotoxicity against human T cells assessed as cell death after 48 hrs by annexin V/propidium iodide-staining based flow cytometry; conditions: read-out: LC50; method in brief: as §1
[5] = Therapeutic index, ratio of LC50 for human B cells to LC50 for human primary CLL cells; assay type: toxicity; conditions: B cells versus primary CLL cells, read-out: TI
[6] = Therapeutic index, ratio of LC50 for human T cells to LC50 for human primary CLL cells; assay type: toxicity; conditions: T cells versus primary CLL cells, read-out: TI
[7] = molecular target: Transcription factor p65 (Homo sapiens) (UniProt Q04206); experiment: Inhibition of NF-kappaB in human JJN-3 cells assessed as reduction in p65 DNA binding activity up to 30 nM after 4 hrs by ELISA; assay type: cell-based
[8] = molecular target: T1, Nuclear factor NF-kappa-B p105 subunit (Homo sapiens) (UniProt P19838); experiment: Inhibition of NF-kappaB in human JJN-3 cells assessed as reduction in p50 DNA binding activity up to 30 nM after 4 hrs by ELISA; assay type: cell-based
T1 sequence (whole entry): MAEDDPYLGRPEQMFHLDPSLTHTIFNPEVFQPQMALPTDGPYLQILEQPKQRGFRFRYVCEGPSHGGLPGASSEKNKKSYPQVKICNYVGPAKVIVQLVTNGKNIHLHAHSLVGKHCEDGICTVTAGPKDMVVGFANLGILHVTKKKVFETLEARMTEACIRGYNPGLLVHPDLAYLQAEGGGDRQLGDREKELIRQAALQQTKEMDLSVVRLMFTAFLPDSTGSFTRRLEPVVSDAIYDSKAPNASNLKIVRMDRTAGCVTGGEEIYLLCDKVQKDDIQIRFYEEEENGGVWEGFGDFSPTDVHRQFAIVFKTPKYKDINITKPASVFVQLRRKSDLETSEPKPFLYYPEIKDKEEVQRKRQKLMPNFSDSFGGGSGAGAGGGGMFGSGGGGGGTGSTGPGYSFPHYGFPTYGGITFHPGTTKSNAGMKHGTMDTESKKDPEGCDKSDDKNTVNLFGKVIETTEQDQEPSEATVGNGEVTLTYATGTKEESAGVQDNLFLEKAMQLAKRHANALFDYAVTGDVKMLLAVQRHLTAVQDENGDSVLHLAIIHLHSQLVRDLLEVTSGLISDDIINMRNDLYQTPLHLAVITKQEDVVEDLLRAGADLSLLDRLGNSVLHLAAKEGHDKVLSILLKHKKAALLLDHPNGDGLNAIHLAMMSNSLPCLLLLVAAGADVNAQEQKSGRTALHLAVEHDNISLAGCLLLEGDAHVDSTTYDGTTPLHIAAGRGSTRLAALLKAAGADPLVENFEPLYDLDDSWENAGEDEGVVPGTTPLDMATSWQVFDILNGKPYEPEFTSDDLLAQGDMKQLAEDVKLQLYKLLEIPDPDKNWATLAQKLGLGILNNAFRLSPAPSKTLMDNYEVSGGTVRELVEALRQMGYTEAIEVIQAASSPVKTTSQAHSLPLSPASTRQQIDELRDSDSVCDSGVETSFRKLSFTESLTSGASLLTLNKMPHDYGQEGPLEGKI

[9] = molecular target: T2, Transcription factor RelB (Homo sapiens) (UniProt Q01201); experiment: Inhibition of NF-kappaB in human JJN-3 cells assessed as reduction in RelB DNA binding activity up to 30 nM after 4 hrs by ELISA; assay type: cell-based
T2 sequence (whole entry): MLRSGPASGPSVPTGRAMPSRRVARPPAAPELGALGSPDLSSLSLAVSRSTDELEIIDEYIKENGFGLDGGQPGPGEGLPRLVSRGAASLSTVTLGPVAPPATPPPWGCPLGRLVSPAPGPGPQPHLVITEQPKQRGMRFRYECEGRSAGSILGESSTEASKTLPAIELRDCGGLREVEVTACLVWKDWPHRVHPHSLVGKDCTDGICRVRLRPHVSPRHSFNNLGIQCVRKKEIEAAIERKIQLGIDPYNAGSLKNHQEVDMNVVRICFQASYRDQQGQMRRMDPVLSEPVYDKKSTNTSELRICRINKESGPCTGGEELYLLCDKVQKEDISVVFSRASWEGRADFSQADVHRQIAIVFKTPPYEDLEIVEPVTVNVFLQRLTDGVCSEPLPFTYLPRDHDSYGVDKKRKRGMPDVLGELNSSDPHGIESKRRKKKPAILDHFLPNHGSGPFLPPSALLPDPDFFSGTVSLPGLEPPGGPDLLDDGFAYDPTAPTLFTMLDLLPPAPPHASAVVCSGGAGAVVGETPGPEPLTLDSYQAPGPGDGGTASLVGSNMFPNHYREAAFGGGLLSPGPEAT

[10] = molecular target: T3, Nuclear factor NF-kappa-B p100 subunit (Homo sapiens) (UniProt Q00653); experiment: Inhibition of NF-kappaB in human JJN-3 cells assessed as reduction in p52 DNA binding activity up to 30 nM after 4 hrs by ELISA; assay type: cell-based
T3 sequence (whole entry): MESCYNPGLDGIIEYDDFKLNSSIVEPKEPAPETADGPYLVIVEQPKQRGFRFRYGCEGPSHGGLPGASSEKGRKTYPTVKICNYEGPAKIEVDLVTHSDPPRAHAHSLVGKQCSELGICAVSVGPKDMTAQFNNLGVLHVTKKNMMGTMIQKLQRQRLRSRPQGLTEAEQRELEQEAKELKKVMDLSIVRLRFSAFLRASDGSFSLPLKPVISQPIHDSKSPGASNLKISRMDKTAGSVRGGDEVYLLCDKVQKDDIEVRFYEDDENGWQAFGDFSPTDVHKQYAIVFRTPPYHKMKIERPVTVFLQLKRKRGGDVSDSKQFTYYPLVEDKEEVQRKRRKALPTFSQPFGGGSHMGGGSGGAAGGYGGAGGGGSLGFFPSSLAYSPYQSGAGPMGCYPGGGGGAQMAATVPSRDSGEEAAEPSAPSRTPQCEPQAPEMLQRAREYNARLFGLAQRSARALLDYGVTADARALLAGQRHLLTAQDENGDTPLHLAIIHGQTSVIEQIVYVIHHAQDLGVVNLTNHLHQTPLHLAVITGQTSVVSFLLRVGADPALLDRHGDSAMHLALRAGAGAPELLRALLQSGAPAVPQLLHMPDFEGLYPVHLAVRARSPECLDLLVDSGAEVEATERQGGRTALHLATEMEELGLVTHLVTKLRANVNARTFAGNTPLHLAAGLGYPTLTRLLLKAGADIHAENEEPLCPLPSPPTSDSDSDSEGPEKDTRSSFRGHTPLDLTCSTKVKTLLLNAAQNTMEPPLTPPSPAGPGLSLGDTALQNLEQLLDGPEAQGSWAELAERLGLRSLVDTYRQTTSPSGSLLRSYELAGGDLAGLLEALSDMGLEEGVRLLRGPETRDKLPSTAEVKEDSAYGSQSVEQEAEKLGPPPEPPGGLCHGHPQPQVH

Sequence of Transcription factor p65 (Homo sapiens) (Q04206 whole entry): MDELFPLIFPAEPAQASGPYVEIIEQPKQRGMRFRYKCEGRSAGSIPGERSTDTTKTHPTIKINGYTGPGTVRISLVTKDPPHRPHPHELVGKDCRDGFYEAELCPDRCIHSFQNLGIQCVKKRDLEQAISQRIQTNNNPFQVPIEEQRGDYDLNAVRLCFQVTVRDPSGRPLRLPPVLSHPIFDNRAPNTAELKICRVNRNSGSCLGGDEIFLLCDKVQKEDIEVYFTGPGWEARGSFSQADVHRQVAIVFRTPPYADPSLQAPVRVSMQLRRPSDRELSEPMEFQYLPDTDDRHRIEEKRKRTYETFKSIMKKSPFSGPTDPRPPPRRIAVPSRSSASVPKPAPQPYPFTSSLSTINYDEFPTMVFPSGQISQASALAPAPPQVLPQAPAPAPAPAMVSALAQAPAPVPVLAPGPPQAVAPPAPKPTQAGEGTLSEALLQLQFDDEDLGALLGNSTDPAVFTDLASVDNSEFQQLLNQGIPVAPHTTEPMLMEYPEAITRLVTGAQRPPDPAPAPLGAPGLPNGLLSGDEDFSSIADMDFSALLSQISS

Compound	CC50 [1]	CC50 [2]	CC50 at 48 h [3]	CC50 at 48 h [4]	selectivity ratio [5]	selectivity ratio [6]	inhibition [7]	inhibition [8]	inhibition [9]	inhibition [10]
CCNC(=O)CCCOc1cc2c(cc1OC)C(=O)N1CCC[C@H]1C=N2	11700 nM	28700 nM	–	–	–	–	–	–	–	–
COc1cc2c(cc1OCCCC(=O)Nc1ccc(C)cc1)N=C[C@@H]1CCCN1C2=O	12.3 nM	17.5 nM	–	–	–	–	–	–	–	–
CCCOc1ccc(NC(=O)CCCOc2cc3c(cc2OC)C(=O)N2CCC[C@H]2C=N3)cc1	8.5 nM	8.7 nM	390 nM	1100 nM	45.9	129	–	–	–	–
COc1cc2c(cc1OCCCC(=O)Nc1ccc3occc3c1)N=C[C@@H]1CCCN1C2=O	9.4 nM	44 nM	1400 nM	3900 nM	149	415	Active	Active	inactive	–
COc1cc2c(cc1OCCCC(=O)Nc1cccnc1)N=C[C@@H]1CCCN1C2=O	4200 nM	1600 nM	–	–	–	–	–	–	–	–
COC(=O)c1cc(NC(=O)c2cc3cc(NC(=O)CCCOc4cc5c(cc4OC)C(=O)N4CCC[C@H]4C=N5)ccc3o2)cn1C	7.5 nM	30 nM	930 nM	1700 nM	124	227	–	inactive	Active	inactive
COC(=O)c1cc2cc(NC(=O)CCCOc3cc4c(cc3OC)C(=O)N3CCC[C@H]3C=N4)ccc2o1	8.9 nM	49 nM	410 nM	2100 nM	46.1	236	–	–	–	–
CCOc1ccc(NC(=O)CCCOc2cc3c(cc2OC)C(=O)N2CCC[C@H]2C=N3)cc1	5.8 nM	15.6 nM	750 nM	3000 nM	129	517	inactive	Active	inactive	inactive
COc1cc2c(cc1OCCCC(=O)Nc1ccc(C)c(C)c1)N=C[C@@H]1CCCN1C2=O	8.6 nM	23.7 nM	–	–	–	–	–	–	–	–
COc1cc2c(cc1OCCCC(=O)Nc1ccc(O)cc1)N=C[C@@H]1CCCN1C2=O	5500 nM	2200 nM	–	–	–	–	inactive	Active	inactive	–
CNC(=O)CCCOc1cc2c(cc1OC)C(=O)N1CCC[C@H]1C=N2	16100 nM	18500 nM	–	–	–	–	–	–	–	–
COc1cc2c(cc1OCCCC(=O)Nc1ccncc1)N=C[C@@H]1CCCN1C2=O	4900 nM	6700 nM	–	–	–	–	–	–	–	–
COc1cc2c(cc1OCCCC(=O)Nc1ccc3c(c1)CCO3)N=C[C@@H]1CCCN1C2=O	5.1 nM	14.7 nM	–	–	–	–	–	–	–	–
COc1cc2c(cc1OCCCC(=O)Nc1ccc3c(c1)CCC3)N=C[C@@H]1CCCN1C2=O	7.7 nM	30 nM	–	–	–	–	–	–	–	–
COc1cc2c(cc1OCCCC(=O)Nc1ccccc1)N=C[C@@H]1CCCN1C2=O	11.6 nM	26.4 nM	–	–	–	–	inactive	Active	inactive	–
COC(=O)c1cc(NC(=O)c2cc(NC(=O)CCCOc3cc4c(cc3OC)C(=O)N3CCC[C@H]3C=N4)cn2C)cn1C	39 nM	21 nM	–	–	–	–	–	–	–	–
CCCNC(=O)CCCOc1cc2c(cc1OC)C(=O)N1CCC[C@H]1C=N2	25100 nM	12700 nM	–	–	–	–	–	–	–	–
COc1cc2c(cc1OCCCC(=O)Nc1cccc(C)c1)N=C[C@@H]1CCCN1C2=O	13.6 nM	20.2 nM	–	–	–	–	–	–	–	–
COc1ccc(NC(=O)CCCOc2cc3c(cc2OC)C(=O)N2CCC[C@H]2C=N3)cc1	8.9 nM	15.3 nM	640 nM	690 nM	71.9	77.5	inactive	Active	inactive	–
CCCCNC(=O)CCCOc1cc2c(cc1OC)C(=O)N1CCC[C@H]1C=N2	22400 nM	51600 nM	–	–	–	–	–	–	–	–
COc1cc2c(cc1OCCCC(=O)NC1CCCCC1)N=C[C@@H]1CCCN1C2=O	7100 nM	1400 nM	1700 nM	12400 nM	0.24	1.74	–	–	–	–
